The structures appear in SMILES notation.

By EC50 is commonly meant the concentration needed to bring the measured effect to its halfway point. The Ki is the equilibrium dissociation constant of an inhibitor or competing ligand from its target.

Experiment [1] is filed under the species Cavia porcellus. As to the kind of experiment: Compound was evaluated for its agonist potency by measurement of contraction of guinea pig aortic strips. To be noted: Aorta. Format: functional. An outline of the steps:
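Cumulative concentration-response, 3–200 μM in 2–3-fold steps. Isometric tension recorded; EC50 = concentration giving half of maximal contraction to supramaximal (-)-NE (30–50 μM), measured before and after each curve.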

Experiment [2] has as its target T1, Adrenergic receptor alpha-2 (Homo sapiens, UniProt P08913+P18825+P18089).
T1 sequence (P08913 whole entry): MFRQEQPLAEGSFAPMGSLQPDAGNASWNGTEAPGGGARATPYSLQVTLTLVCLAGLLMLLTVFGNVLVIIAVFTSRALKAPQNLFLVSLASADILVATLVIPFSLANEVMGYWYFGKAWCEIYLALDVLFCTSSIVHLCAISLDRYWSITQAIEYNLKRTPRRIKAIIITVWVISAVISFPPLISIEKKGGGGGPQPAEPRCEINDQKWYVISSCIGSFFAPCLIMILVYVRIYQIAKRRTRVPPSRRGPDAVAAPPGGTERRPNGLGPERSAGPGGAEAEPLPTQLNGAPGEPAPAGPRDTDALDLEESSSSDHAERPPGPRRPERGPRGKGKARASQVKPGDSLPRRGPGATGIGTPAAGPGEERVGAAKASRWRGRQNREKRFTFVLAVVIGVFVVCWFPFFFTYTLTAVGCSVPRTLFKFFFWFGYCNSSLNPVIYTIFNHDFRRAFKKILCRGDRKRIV
T1 sequence (P18825 whole entry): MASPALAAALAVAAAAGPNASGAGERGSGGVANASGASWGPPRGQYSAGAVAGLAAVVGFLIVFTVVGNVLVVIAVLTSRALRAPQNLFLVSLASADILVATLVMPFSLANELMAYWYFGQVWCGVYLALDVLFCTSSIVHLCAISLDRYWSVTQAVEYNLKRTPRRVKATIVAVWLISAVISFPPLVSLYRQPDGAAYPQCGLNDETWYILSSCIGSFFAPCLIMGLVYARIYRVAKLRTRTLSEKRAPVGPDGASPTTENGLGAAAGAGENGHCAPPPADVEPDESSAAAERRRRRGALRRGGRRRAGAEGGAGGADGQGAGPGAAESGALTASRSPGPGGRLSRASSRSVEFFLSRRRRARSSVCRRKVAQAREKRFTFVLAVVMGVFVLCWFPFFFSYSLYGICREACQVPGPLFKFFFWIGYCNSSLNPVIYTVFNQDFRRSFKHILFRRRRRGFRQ
T1 sequence (P18089 whole entry): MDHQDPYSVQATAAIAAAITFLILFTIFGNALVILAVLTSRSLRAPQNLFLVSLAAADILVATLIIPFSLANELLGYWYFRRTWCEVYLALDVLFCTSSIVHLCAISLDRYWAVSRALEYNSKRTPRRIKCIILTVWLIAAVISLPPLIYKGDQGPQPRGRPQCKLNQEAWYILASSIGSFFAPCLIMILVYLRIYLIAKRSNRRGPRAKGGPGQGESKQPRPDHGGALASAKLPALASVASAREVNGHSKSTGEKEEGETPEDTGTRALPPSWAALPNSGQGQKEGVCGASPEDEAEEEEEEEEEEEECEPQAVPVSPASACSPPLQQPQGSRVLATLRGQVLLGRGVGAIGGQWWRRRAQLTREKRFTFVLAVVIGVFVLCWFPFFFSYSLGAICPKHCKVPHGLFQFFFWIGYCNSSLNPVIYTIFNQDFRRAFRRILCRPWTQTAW
Put plainly: (§1) Compound was tested for its ability to displace [3H]clonidine form alpha-2 adrenergic receptor site in guinea pig cerebral cortical membranes. Details: species or system Cavia porcellus. To be noted: target entry is the homologue from another species. Summed up: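 Guinea pig (male Hartley) cerebral cortex membranes in 50 mM Tris-HCl pH 7.4. Ki from IC50 by Cheng-Prusoff; 3–5 experiments or one in triplicate.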

The species named for experiment [3] is Cavia porcellus. Put plainly: Compound was evaluated for its agonist potency by measurement of potentiation of 2-chloroadenosine stimulation of cyclic AMP accumulation in guinea pig cerebral cortical synaptoneurosomal preparations. Format: functional.
Experiment [4] is described as follows: Compound was tested for its ability to displace [3H]WB-4101 form alpha-1 adrenergic receptor site in guinea pig cerebral cortical membranes. Details: species or system Cavia porcellus. Summed up:
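Guinea pig (male Hartley) cerebral cortex membranes in 50 mM Tris-HCl pH 7.4, ~0.9–1.2 mg protein/mL. […] Ki from IC50 by Cheng-Prusoff; 3–5 experiments or one in triplicate.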

Experiment [5] in a line: Compound was tested for its ability to displace [3H]-prazosin form alpha-1 adrenergic receptor site in guinea pig cerebral cortical membranes. Further details: species or system Cavia porcellus. Summed up: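 Guinea pig (male Hartley) cerebral cortex membranes, homogenised and washed in 50 mM Tris-HCl pH 7.4, ~0.9–1.2 mg protein/mL. 0.5 nM [3H]prazosin (Kd 0.5 nM), 30 min at 30 °C; nonspecific with 10 μM phentolamine. Ki from IC50 by Cheng-Prusoff; 3–5 experiments or one in triplicate.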

For experiment [6], the species on record is Cavia porcellus. As to the kind of experiment: Stimulation of [3H]phosphatidylinositol turnover in synaptoneurosomes at a concentration of 100 uM. Format: functional. Summed up:
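Nonfiltered guinea pig cortical synaptoneurosomes prelabeled 60 min at 37 °C with 1 μM [3H]inositol in Krebs–Henseleit buffer under O2/CO2 (95:5). Washed, resuspended with 10 mM LiCl (~1 mg protein/tube). Agonist at 100 μM, 90 min at 37 °C. Stopped by centrifugation, TCA extraction; [3H]inositol phosphates measured in supernatant.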

The target of experiment [7] is T1, Adrenergic receptor alpha-2. The experiment is described as §1. Further details: species or system Cavia porcellus. The settings on record: target entry is the homologue from another species. Summed up: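 Guinea pig (male Hartley) cerebral cortex membranes in 50 mM Tris-HCl pH 7.4. […] Ki from IC50 by Cheng-Prusoff; 3–5 experiments or one in triplicate.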
This is another data set of the same source.

On to `CNCC(O)c1cccc(O)c1F` (racemic), for which the EC50 is 105 µM in experiment [1] and 40 µM in experiment [3]. Also, the Ki in experiment [2] is 1.2 µM; in experiment [4] it was 6.6 µM; in experiment [5], 17 µM. The compound also registered a Control in experiment [6] of 134%.
As for `CNCC(O)c1cc(O)ccc1F` (racemic), the figures for the EC50 in experiment [1] and in experiment [3] were 11 µM and 4 µM, respectively. The Ki was 1.3 µM in experiment [4], 0.23 µM in experiment [7] and 2.1 µM in experiment [5]. The same compound returned a Control in experiment [6] of 162%.
Consider `CNCC(O)c1ccc(F)c(O)c1` (racemic), for which the EC50 turned out to be 39 µM in experiment [1] and 35 µM in experiment [3]. Besides, the Ki in experiment [4] turned out to be 3.7 µM; in experiment [7] it was 1 µM; in experiment [5], 10 µM. In experiment [6], this compound registered a Control of 136%.
Consider `CNC[C@H](O)c1cccc(O)c1` [PHENYLEPHRINE], for which the EC50 was found to be 27 µM in experiment [1] and 26 µM in experiment [3]. The compound also yielded a Ki in experiment [4] of 2.5 µM. The compound further showed a Control in experiment [6] of 161%.
